Assay results gathered from unrelated publications.
Protocols differ between the studies behind these lines.
Read-out: DPPH scavenging

For `COc1cc(C(CC(=O)c2ccc(C(C)(C)C)cc2)NCCc2ccc(O)c(O)c2)ccc1O` (stereo not shown), the IC50 was 15.6 µg/mL.
The IC50 of `O=c1oc2c(O)c(O)cc3c(=O)oc4c(O)c(O)cc1c4c23` is reported as 67800 nM (absorbance).
The IC50 of `COc1cc(C(CC(=O)c2ccc(Br)cc2)NCCc2ccc(O)c(O)c2)ccc1O` (stereo not shown) is reported as 15.2 µg/mL.
`COc1cc(C=Cc2cc(-c3ccc(N(C)C)cc3)nc(O)n2)ccc1O` has an IC50 of 32.5 µg/mL.
`COc1ccc(-c2nc3cc(C)c(C)cc3[nH]2)cc1OCc1ccccc1` gave an IC50 of 1820 nM (absorbance).
For `COc1cc(C=CC(=O)CC(c2ccc([N+](=O)[O-])cc2)n2ccnc2)ccc1O` (stereo not shown), the IC50 was 26.9 µg/mL.
With `O=C1O[C@H]([C@@H](O)CO)C(O)=C1O` the IC50 was 510 nM.
For `COc1cc(-c2oc3cc(O)cc(O)c3c(=O)c2O[C@@H]2O[C@H](CO)[C@@H](O)[C@H](O)[C@H]2O)ccc1O`, the IC50 was greater than 500000 nM (absorbance).
For `O=C(Cc1c[nH]c2ccccc12)Nc1ccc(F)cc1F`, the IC50 was 1710 nM.
For `Cc1cc2nc(-c3ccccc3OCc3ccccc3)[nH]c2cc1C`, the IC50 was 1800 nM (absorbance).
`COc1ccc(NC(=O)Cc2c[nH]c3ccccc23)cc1` gave an IC50 of 1040 nM.
With `COc1ccc(-c2nc3cc(F)ccc3[nH]2)cc1OCc1ccccc1` the IC50 was 2580 nM (absorbance).
The IC50 of `CCCCCCCCOc1ccc(NC(=O)Cc2c[nH]c3ccccc23)cc1` is reported as 2450 nM.
The IC50 of `COc1cc(C(CC(=O)c2ccc(Cl)cc2)NCCc2ccc(O)c(O)c2)ccc1O` (stereo not shown) is reported as 15.3 µg/mL.
`O=C(O)c1cc(O)c(O)c(O)c1` has an IC50 of 36700 nM (absorbance).
With `CCCCOc1ccc(NC(=O)Cc2c[nH]c3ccccc23)cc1` the IC50 was 2420 nM.
`COc1cc(C(CC(N)=O)NCCc2ccc(O)c(O)c2)ccc1O` (stereo not shown) gave an IC50 of 80.2 µg/mL.
The IC50 of `COc1ccc(OC)c(NC(=O)Cc2c[nH]c3ccccc23)c1` is reported as 2000 nM.
With `Cc1cc(C(C)(C)C)c(O)c(C(C)(C)C)c1` the IC50 was 25.9 µg/mL (absorbance).
